# Source: PubChem BioAssay
# GPR7 antagonist: antagonists of human GPR7 (neuropeptides B/W receptor 1); GPR7-expressing cells, fluorescence antagonist assay; 290,000 tested, 1.1% active; inhibition, % at 4.4 µM; AID 1861; P48145; in the data active = inhibition above about 16%, passing the limit was not always enough;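 also: cells stimulated with the agonist NPW; 0% = agonist with vehicle and 100% = vehicle without agonist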
# Target sequence (P48145 whole entry, looked up): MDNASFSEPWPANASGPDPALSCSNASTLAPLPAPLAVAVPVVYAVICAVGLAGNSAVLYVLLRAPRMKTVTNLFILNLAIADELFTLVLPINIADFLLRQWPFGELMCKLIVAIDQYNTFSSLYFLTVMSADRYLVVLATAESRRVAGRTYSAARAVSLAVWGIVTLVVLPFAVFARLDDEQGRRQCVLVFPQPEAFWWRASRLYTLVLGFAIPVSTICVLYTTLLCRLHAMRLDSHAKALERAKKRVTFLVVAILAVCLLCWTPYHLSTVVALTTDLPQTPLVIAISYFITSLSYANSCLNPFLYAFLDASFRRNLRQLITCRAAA
# OX1R antag-1: human HCRTR1 antagonism; CHO/OX1R cells, Fluo-8 calcium fluorescence, orexin A; 330,000 tested, 0.43% active; O43613; inhibition, % at 5 µM;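 active = inhibition above its plate's threshold, mean inhibition of all tested compounds on the plate plus 3 SD, cut at about 37% in these data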;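 also: 0% = orexin A challenge wells and 100% = SB-334867-A antagonist wells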
# TAAR1 antagonist: antagonists of human TAAR1. Q96RJ0. CHO RD-HGA16 TAAR1, Fluo-8 calcium fluorescence, antagonist. inhibition, % at 3 µM. 360,000 tested, 1.5% active. AID 624466;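 active = inhibition above a per-plate cutoff, the mean inhibition of test compounds on that plate plus 3 SD, cut at about 49% in these data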;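 also: 0% = DMSO plus EC80 beta-PEA response and 100% = DMSO alone without agonist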
# Target sequence (Q96RJ0 whole entry, looked up): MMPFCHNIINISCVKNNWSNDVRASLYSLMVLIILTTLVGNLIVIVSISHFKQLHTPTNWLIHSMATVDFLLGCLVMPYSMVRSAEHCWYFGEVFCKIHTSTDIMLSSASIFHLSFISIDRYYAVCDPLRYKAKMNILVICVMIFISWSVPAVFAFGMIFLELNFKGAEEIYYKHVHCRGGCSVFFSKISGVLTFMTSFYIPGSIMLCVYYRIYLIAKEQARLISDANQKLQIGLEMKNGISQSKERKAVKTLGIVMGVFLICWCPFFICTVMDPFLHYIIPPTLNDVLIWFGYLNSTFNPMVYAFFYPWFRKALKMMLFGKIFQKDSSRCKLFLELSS
#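 Material: CHO RD-HGA16 cells bearing hTAAR1; compound dosing: one-point dosing, 3 µM nominal final; schedule: dye loading 75 min at 37 °C, then 30 min room temperature; measured by: calcium fluorescence with Fluo-8; control set: vehicle and agonist controls; replication: n of 1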
# OX1R antag-2: blocks the human orexin 1 receptor. inhibition, % at 6.6 µM. O43613. OX1R-expressing cells, FRET antagonist read-out. 330,000 tested, 1.8% active; in the data active = inhibition mostly above about 38%, no sharp cut-off; inactive = mostly below about 40%;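 also: 0% = agonist challenge alone and 100% = reference antagonist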
# TAAR1 agonist: human TAAR1 agonism; Q96RJ0; activation, % at 3 µM; 360,000 tested, 0.99% active; CHO RD-HGA16 TAAR1, Fluo-8 calcium fluorescence; vehicle wells 0%, saturating PEA agonist 100%;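 active = activation above the mean activation of all test compounds in the run plus 3 SD, cut at about 38% in these data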
#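 Signal – calcium-sensitive Fluo-8 signal, excitation 470-495, emission 515-575 nm · System – RD-HGA16 (CHO) cells co-expressing Gα16 and hTAAR1 · Incubation – 17-24 h seeding, 75 min 37 °C dye, 30 min RT · Compound dosing – 3 µM single concentration · Repeats – no replicates (n 1)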
# CHO parental Ca: counter-screen: ATP calcium response change in parental CHO cells | parental CHO-K1, ATP-induced calcium, Fluo-8 fluorescence | 330,000 tested, 0.63% active | inhibition, % at 5.6 µM;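 active = inhibition above that plate's mean sample inhibition plus 3 SD, cut at about 26% in these data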;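 also: 0% = ATP-challenged DMSO wells and 100% = DMSO wells without ATP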
#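 Assay system: parental CHO cells; Read-out basis: percent inhibition of ATP-evoked calcium rise, normalized to controls; Benchmarks: ATP and no-ATP DMSO wells; Compound dosing: single nominal dose of 5.6 µM per compound; Signal: Fluo-8 calcium dye fluorescence; Also added: ATP as calcium-mobilizing challenge; Repeats: singlicate.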
# TAAR1 ag conf: confirmation of human TAAR1 agonists. CHO RD-HGA16 TAAR1, Fluo-8 calcium fluorescence; scaled: DMSO 0%, maximal phenethylamine 100%. shares compounds with TAAR1 agonist. activation, % at 3 µM. AID 651783. 2,400 tested, 82% active;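 active = activation above a cutoff set at the run's mean compound activation plus 3 SD, cut at about 39% in these data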
# Ga16 nonsel ag: nonselective agonism, TAAR1 counter-screen | shares compounds with TAAR1 agonist | CHO-Ga16 parental, Fluo-8 calcium fluorescence; normalized to maximal ATP response, DMSO zero | activation, % at 3 µM | 2,400 tested, 50% active;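 active = activation above the run cutoff, the mean activation over all tested wells plus 3 SD, cut at about 12% in these data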;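 also: 0% = DMSO wells and 100% = maximal ATP response on the peak over basal ratio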
# TAAR1 desens: TAAR1 response desensitization, agonist counter-screen; shares compounds with TAAR1 agonist; CHO RD-HGA16 hTAAR1, Fluo-8 calcium, beta-PEA response inhibition; inhibition, % at 3 µM; 2,400 tested, 46% active; AID 651951;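 active = inhibition above the run cutoff, the mean inhibition of all test compounds plus 3 SD, cut at about 49% in these data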;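 also: beta-PEA stimulus applied at its EC80; loss of beta-PEA calcium signal after compound pretreatment read as receptor desensitization; 0% = DMSO with beta-PEA at EC80 and 100% = DMSO alone without agonist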
# Ga16 antag count: nonselective Ga16 antagonist in TAAR1 agonist counter-screen; 2,400 tested, 39% active; CHO-Ga16 ATP-induced calcium, Fluo-8 fluorescence; shares compounds with TAAR1 agonist; inhibition, % at 3 µM;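 active = inhibition above the plate's mean compound inhibition plus 3 SD, computed per plate, cut at about 22% in these data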;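 also: 0% = EC80 ATP with DMSO and 100% = DMSO wells without ATP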
# Numbers without * were called inactive; x = no result given. A selection: hits, their analogues and other compounds. The true share with any hit is near 4.6%.
SMILES,GPR7 antagonist,OX1R antag-1,TAAR1 antagonist,OX1R antag-2,TAAR1 agonist,CHO parental Ca,TAAR1 ag conf,Ga16 nonsel ag,TAAR1 desens,Ga16 antag count
O=C(CSc1ncccc1C(=O)O)NCc1ccc(F)cc1,2.6,-16.9,-15.4,1.9,9.8,6.9,x,x,x,x
CCOC(=O)[C@]12CCCC=C1N(CCC1=CCCCC1)C(=O)[C@H](CC(=O)NCCc1ccccc1OC)C2,x,x,38.2,x,58.2*,x,74.7*,0.1,60.0*,9.2
CCOc1ccc(-c2cccc(NC(=O)COc3ccccc3)c2)nn1,-4.6,-25.9,x,22.7,x,-22.6,x,x,x,x
COc1cccc(C(=O)NCc2ccc3c(c2)OCO3)c1OC,-7.2,x,-14.4,x,2.7,x,x,x,x,x
CCn1cc(S(=O)(=O)NCCc2ccccc2OC)cn1,-7.7,-9.2,-5.0,8.9,45.6*,-6.0,59.5*,7.7,24.1,7.0
COc1ccc(NC(=O)N2CCc3ccccc3C2)cc1OC,-16.2,-10.4,-13.7,4.0,58.9*,-0.7,66.0*,2.9,12.0,0.9
COc1ccc([C@H]2CN(CCc3ccccc3)C(=O)[C@@H]2CC(=O)Nc2ccccc2)cc1,x,x,20.6,x,50.4*,x,34.9,5.5,9.8,12.7
O=C(COc1ccc2ccccc2c1)Nc1ccccc1C(=O)O,-4.2,-10.4,-39.3,14.5,-3.1,-1.8,x,x,x,x
Cc1cccc(C(=O)NNC(=S)NC(=O)c2ccccc2)c1,x,62.3*,106.7*,8.4,169.3*,36.5*,133.0*,105.0*,91.9*,74.9*
Cc1cc(C)n2nc(-c3ccccc3)cc2n1,2.3,-10.7,0.4,25.9,1.4,-2.0,x,x,x,x
Cn1nnnc1NCc1cccc(Cl)c1,-1.6,-3.9,3.0,3.9,-0.8,4.8,x,x,x,x
CCOC(=O)[C@]12CCC=C1N(CCC1=CCCCC1)C(=O)[C@H](CC(=O)NCCc1ccccc1OC)C2,x,x,x,x,x,x,x,0.6,x,-8.7
Cc1ccccc1C(=O)N[C@H](C(=O)N1CCC[C@H]1C(=O)NCCc1ccccc1Cl)C(C)C,x,x,71.5*,x,57.3*,x,90.9*,-1.2,94.6*,9.6
CCOCc1nnc(NC(=O)C2CCN(C(=O)C3CC(=O)N(c4ccc(C)cc4)C3)CC2)s1 (centres undefined),-2.4,8.4,-5.8,18.7,-1.7,1.6,x,x,x,x
CC(Sc1ccccc1)C(=O)NN=C1CCCC1 (centres undefined),4.2,-16.7,5.0,21.8,-0.4,-17.9,x,x,x,x
Cc1ccc(S(=O)(=O)Nc2ccc(N(C)S(=O)(=O)c3ccc(C)cc3)cc2)cc1,-7.2,-7.2,25.2,7.7,51.8*,-5.1,44.5*,18.6*,32.5,21.4
CC1Sc2ccc(S(=O)(=O)NCCc3ccccc3)cc2NC1=O (centres undefined),-0.1,-25.7,3.1,33.3,69.5*,-23.9,66.3*,4.7,42.5,11.9
NC(N)=NN=C(c1ccc(F)cc1)c1ccc(C(F)(F)F)cc1,x,x,-1.3,x,51.2*,x,64.6*,31.5*,34.5,28.1*
CC(=O)Nc1ccc2c(=O)n(-c3ccccc3)sc2c1,x,x,68.6*,x,83.1*,x,131.4*,51.4*,101.8*,51.7*
Nc1nc(CSC(=S)N2CCN(c3ccccc3)CC2)nc(Nc2ccc(F)cc2)n1,-8.8,-13.7,-2.7,24.8,2.8,-16.3,x,x,x,x
COc1cc(N/N=C/c2ccccc2O)ncn1,-4.2,-13.3,5.0,10.6,49.3*,5.4,57.1*,8.6,53.1*,11.4
COc1cccc(/C=N/Nc2snc(SC)c2C#N)c1O,-9.4,10.4,60.1*,60.0*,75.1*,-0.1,69.3*,52.3*,82.5*,43.7*
O=C(CN1C(=O)/C(=C/c2ccccc2F)Sc2ccccc21)NCCCN1CCOCC1,2.4,-25.1,8.0,13.4,1.1,-23.2,x,x,x,x
S=c1nc(NCCc2ccccc2Cl)c2ccccc2[nH]1,-12.6,x,45.4,x,51.6*,x,33.4,11.2,20.1,22.3*
O=C1C(Cl)=C(NC(=O)c2ccccc2)C(=O)C(Cl)=C1NC(=O)c1ccccc1,-33.7,11.8,69.5*,48.5*,53.0*,5.4,36.3,20.7*,55.0*,49.0*
SMILES,GPR7 antagonist,OX1R antag-1,TAAR1 antagonist,OX1R antag-2,TAAR1 agonist,CHO parental Ca,TAAR1 ag conf,Ga16 nonsel ag,TAAR1 desens,Ga16 antag count
N#CCc1ccc(NS(=O)(=O)c2ccc(C3CCCCC3)cc2)cc1,-3.9,12.8,51.0*,17.4,51.3*,67.7*,50.8*,23.6*,42.3,34.1*
Cc1ccc(/C=C2\C(=O)ON=C2c2ccccc2)o1,9.9,-4.3,16.7,0.8,7.1,3.8,x,x,x,x
CC1(C)CC(=O)/C(=C(/O)Cc2ccccc2)C(=NCCc2ccccc2)C1,-4.2,-39.8,-3.0,14.2,56.4*,-25.6,70.7*,-0.1,47.4,2.3
CC(C)(C)c1ccc(OCCCNCc2ccccc2)cc1,3.2,-16.5,-5.3,5.8,73.6*,-3.1,69.2*,33.4*,35.3,20.7
Cn1c2c(c(=O)n(C)c1=O)CN(CCc1ccccc1)CN2,0.4,-10.3,60.5*,6.0,91.3*,-0.7,73.7*,2.6,45.0,8.5
COc1ccc(C(CC(=O)O)c2ccc3c(c2)OCO3)cc1 (centres undefined),-1.9,2.7,-8.2,12.7,-0.3,2.6,x,x,x,x
O=C1C=C(c2cc(Cl)cc(Cl)c2)C[C@@H](c2ccc(F)cc2)C1,x,-31.5,26.2,6.7,3.9,-40.3,x,x,x,x
CCOc1ccc(N=c2oc3cc(O)ccc3cc2C(=O)NCC2CCCO2)cc1 (centres undefined),3.0,-12.0,17.2,20.0,0.4,-4.5,x,x,x,x
N/C(Cc1cccc2ccccc12)=N\OC(=O)Cc1cccs1,-7.5,-9.0,25.8,14.7,60.6*,-6.7,73.6*,0.6,24.1,2.5
CC(C)[C@H](NC(=O)CC1CCCC1)C(=O)N1CCC[C@H]1C(=O)NCCc1ccccc1Cl,x,x,57.4*,x,65.1*,x,85.1*,-1.2,85.9*,1.6
